Runt-CBFb FRET = inhibitors of RUNX1 Runt–CBFb binding, primary screen, biochemical, FRET, Cerulean-Runt, Venus-CBFb, uHTS | Cerulean-Runt/Venus-CBFb FRET ratio 530/480, 1 h | inhibition, % at 20 µM | 220,000 compounds, 0.46% hits | AID 1496, 2009;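 active means inhibition over about 50% at 20 µM in the single-dose screen, limit read from the data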
Target sequence (Q01196 whole entry, looked up): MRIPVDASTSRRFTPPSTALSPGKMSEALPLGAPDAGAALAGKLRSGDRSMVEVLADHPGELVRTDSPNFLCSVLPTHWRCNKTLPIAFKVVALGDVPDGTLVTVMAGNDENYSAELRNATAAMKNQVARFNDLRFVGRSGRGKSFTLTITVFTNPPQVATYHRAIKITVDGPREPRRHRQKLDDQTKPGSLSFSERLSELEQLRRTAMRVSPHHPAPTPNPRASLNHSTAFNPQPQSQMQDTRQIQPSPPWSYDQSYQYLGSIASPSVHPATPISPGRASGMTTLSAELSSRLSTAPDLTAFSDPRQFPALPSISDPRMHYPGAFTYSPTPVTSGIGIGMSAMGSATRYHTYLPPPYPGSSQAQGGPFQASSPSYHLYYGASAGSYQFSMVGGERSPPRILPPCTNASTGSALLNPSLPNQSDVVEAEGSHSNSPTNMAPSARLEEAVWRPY
Target sequence (Q13951 whole entry, looked up): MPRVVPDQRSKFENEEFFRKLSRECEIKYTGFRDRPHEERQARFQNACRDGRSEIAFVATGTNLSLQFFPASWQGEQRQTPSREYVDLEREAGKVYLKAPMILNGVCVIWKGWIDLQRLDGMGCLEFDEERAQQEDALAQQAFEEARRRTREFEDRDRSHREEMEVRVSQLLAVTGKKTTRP
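Reagent – Venus-CBFb binding partner, 100 nM · Assay system – Cerulean-tagged RUNX1 Runt domain (FRET donor) fusion protein · Input – 100 nM per protein · Incubation – two 1 h room-temperature incubations shielded from light · Measured by – FRET fluorescence · Medium – Tris buffer pH 7.5 with salts and BSA · Benchmarks – unlabeled CBFb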
zVAD death inh = inhibitors of zVAD-triggered necroptosis, primary screen, L929 cells. AID 1377, 2008. viability rescue, % at 10 µM. 220,000 compounds, 0.38% hits. L929 zVAD necroptosis rescue, ATP luminescence, 24 h; with zVAD 60 µM;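 active means activation, scaled between plate controls, above about 75%, limit read from the data; inactive means activation under that limit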
Hck Nef HTS = inhibitors of Nef-activated human Hck kinase, primary screen, biochemical, Z-Lyte FRET, 384-well, Hck-YEEI; Tyrosine-protein kinase HCK (Homo sapiens), P08631; 220,000 compounds, 0.68% hits; Recombinant Hck-YEEI plus Nef, Z-Lyte FRET kinase assay; inhibition, % at 20 µM;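 active means Hck-Nef kinase inhibition above about 50%, limit read from the data; inactive means inhibition below that limit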
Runt-SMMHC FRET = inhibitors of RUNX1 Runt–CBFb-SMMHC binding, primary screen, biochemical, FRET, Cerulean-Runt, Venus-CBFb-SMMHC, uHTS. 220,000 compounds, 0.74% hits. Cerulean-Runt/Venus-CBFb-SMMHC FRET ratio 530/480, 1 h. AID 1434, 2008. inhibition, % at 20 µM. Runt-related transcription factor 1 (Homo sapiens) + Core-binding factor subunit beta …;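 active means mean inhibition across duplicate retests at 20 µM reaching about 50%, limit read from the data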;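 further: inhibitors lower the FRET ratio by blocking Runt binding to CBFb-SMMHC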
TNF death inh = inhibitors of TNF-alpha triggered necroptosis, primary screen, cell-based, Jurkat FADD-/-, single concentration; Jurkat FADD-/- TNF necroptosis rescue, ATP luminescence, 24 h; 0 = TNF only, 100 = no-TNF cells; 220,000 compounds, 0.068% hits; activation (protection from cell death), % at 10 µM;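 active means activation, meaning protection from cell death, of at least 50% relative to plate controls; inactive means activation below 50%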;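 further: necroptosis triggered by 40 ng/mL TNF-alpha added together with compound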
RanGTP-Impb inh = inhibitors of RanGTP-importin-beta interaction, primary screen, biochemical, FRET, CFP-Ran, YFP-importin-beta, homogeneous; AID 2216, 2009; Ran GTPase (GTP-bound) - importin-beta complex; cell-free CFP-Ran/YFP-importin-beta FRET ratio; inhibition, % (no concentration beside the values); 300,000 compounds, 1.1% hits;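 active means more than half of the replicate wells show a fall in the fluorescence ratio signal beyond about 16%, limit read from the data, passing the limit was not always enough; inconclusive means exactly half of the replicate wells pass the set limit; inactive means fewer than half of replicates pass the limit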
Numbers stand for hits; - = inactive; ? = inconclusive; . = no result shown; + = active, no number. In the library only some 2.1% were active in any assay of this set; here they are far more common.

SMILES	Runt-CBFb FRET	zVAD death inh	Hck Nef HTS	Runt-SMMHC FRET	TNF death inh	RanGTP-Impb inh
CN1C(=O)N(C)c2ccc(C=O)c3cccc1c23	59	-	-	92	-	-
O=C(CCc1ccc(O)cc1)c1c(O)cc(O)cc1O	-	-	63	-	-	-
CCc1ccc(C(=O)NNC(=O)OC)cc1	69	-	-	-	-	-
COC(CNC(=O)c1ccc(Cn2c(=S)[nH]c3cc4c(cc3c2=O)OCO4)cc1)OC	-	-	-	-	-	125
CCCCNC(=O)c1cc2c(=O)n3cccc(C)c3nc2n(CCN2CCOCC2)c1=N	99.9	-	-	61.6	-	149.7
Cn1c2ccccc2c(=O)c2cc(C#CC3(O)CCCCC3)ccc21	.	.	.	.	.	169
CCOc1ccc(S(=O)(=O)N2CCN(C)CC2)c(C)c1C	-	-	-	-	-	-
Fc1ccccc1-c1nc(NCCCN2CCOCC2)c2ccccc2n1	-	.	-	-	-	-
O=c1c2[nH]c3cccc(Cl)c3c2ncn1Cc1ccco1	-	-	-	-	-	-
Cc1c(NC(=O)Nc2cccc(C#N)c2)c(=O)n(-c2ccccc2)n1C	.	.	.	.	.	-
COc1cccc(NC(=O)N2CCC(NC(=O)c3ccco3)CC2)c1	.	.	.	.	.	-
C/C(CC(=O)Nc1ccccn1)=N\NC(=O)c1cnccn1	-	-	-	-	-	-
COc1ccccc1CNC(=O)c1ccncc1	.	.	.	.	.	23
CC(C)CN(CCNC(=O)CN1C(=O)COc2ccc(S(=O)(=O)N3CCC(C)CC3)cc21)CC(C)C	.	.	.	.	.	-
O=C(CSc1n[nH]c(=O)[nH]c1=O)N/N=C/C=C\c1ccccc1	83	-	-	-	-	-
O=C(COc1ccc(Br)cc1)N1CCNC1=O	.	.	.	.	.	-
CC1=C(C#N)C(c2ccc(O)cc2)C2=C(CC(C)(C)CC2=O)N1 (stereo unspecified)	-	-	-	-	-	-
COc1ccc(Cc2nnc(Cl)c3ccccc23)cc1OC	.	.	.	.	.	-
O=C(COC(=O)c1c[nH]c(=O)[nH]c1=O)Nc1ccccc1Br	-	-	-	-	-	-
COC(=O)C1=C(C)N(CC2CCCO2)C(=O)C1 (stereo unspecified)	-	-	-	-	-	17
COC(C(=O)Nc1ccc(F)c(F)c1)c1ccccc1 (stereo unspecified)	.	-	-	.	99	-
O=C(Nc1cccc(F)c1)c1ccccc1	-	-	-	-	-	-
O=C(CNC(=O)OCc1ccccc1)Oc1ccc2ccc(=O)oc2c1	.	.	.	.	.	-
O=C(O)CN1C(=O)C2C3CC(C2C1=O)C1C(c2ccccc2)c2sc(=O)[nH]c2SC31 (stereo unspecified)	-	-	-	-	-	65
COc1cc(CN2CCNC(=O)C2CC(=O)N2CCCO2)cc(OC)c1 (stereo unspecified)	.	-	-	.	-	-
SMILES	Runt-CBFb FRET	zVAD death inh	Hck Nef HTS	Runt-SMMHC FRET	TNF death inh	RanGTP-Impb inh
CN1C(=O)/C(=C/c2ccc(OCc3ccc(F)cc3)cc2)NC1=S	.	.	.	.	.	-
O=C(NC1CCCC1)C(c1ccccc1)N(Cc1cccnc1)C(=O)Cc1cccs1 (stereo unspecified)	-	-	-	-	-	-
CCC(CC)C(=O)Nc1nnc(SCC(=O)NC(C)(C)C)s1	-	-	-	-	-	-
CCN(CC)CCNC(=O)c1cc(-c2ccc(Br)s2)nc2ccccc12	.	.	.	.	.	-
CCC(=O)N1CCc2cc(Br)cc(S(=O)(=O)N3CCCCC3CC)c21 (stereo unspecified)	.	.	.	.	.	-
Cc1cccc(NC(=O)CCCn2c(=S)[nH]c3ccccc3c2=O)c1	-	-	-	-	-	-
COc1ccc(-n2nc3c(N)n[nH]c3cc2=O)cc1	-	-	-	-	-	-
O=C(NCCc1ccc(Cl)cc1)c1ccc2ccccc2n1	.	.	.	.	.	-
COc1cc(C2CC(c3cccnc3)=NN2c2ccc(F)cc2)cc(OC)c1OC (stereo unspecified)	-	-	-	87	-	.
CC(=O)c1sc(NC(=O)c2ccc(C)c(C)c2)nc1C	-	-	-	-	-	-
Cc1ccc(NC(=O)Cn2cnc3c(cnn3C(C)(C)C)c2=O)cc1	-	84	-	-	-	-
COc1cc(C2SCC(=O)N2Cc2ccccc2)ccc1O (stereo unspecified)	.	.	.	.	.	17.1
OCCSc1nc(N2CCOCC2)nc(N2CCOCC2)n1	-	-	-	-	-	-
CC(=O)Nc1c(C)ccc(S(N)(=O)=O)c1C	-	-	-	-	-	-
CCOC(=O)c1sc2ccccc2c1OC(=O)c1ccc(C)cc1	-	-	-	-	-	-
Cc1ccc(-n2nnnc2SCC(=O)Nc2ccc3c(c2)OCCO3)cc1C	-	-	-	-	-	-
CCc1c(C)nc2c(Br)cccc2c1SCCC#N	-	-	-	-	-	28.8
CN1C(=O)/C(=C/c2ccc3c(c2)OCO3)N=C1c1ccccc1	-	-	-	-	-	17
CC1(C)Cc2c(sc3ncn(N)c(=N)c23)CO1	-	-	-	-	-	-
c1ccc(C2=NN(c3ccccc3)CC2)cc1	-	-	-	-	-	?
COCCCn1c(=N)c(C(=O)NC2CCCCC2)cc2c(=O)n3ccccc3nc21	-	-	+	83	-	192
CC1(OC(=O)CCc2ccccc2)C(=O)C=C2C=C(c3ccsc3)OC=C2C1=O (stereo unspecified)	-	-	71.2	-	-	-
CCOC(=O)C1=C(CSc2nc3c(cc2C#N)CN(C)CC3)OC(N)=C(C#N)C1c1ccc(F)cc1 (stereo unspecified)	-	-	-	62.9	-	18.7
COc1ccc(-c2cc(C(F)(F)F)c(C#N)c(=O)[nH]2)cc1	-	-	-	105	-	49
N#C/C(=C\c1c[nH]c2ccccc12)C(=O)Nc1ncc(Cc2ccc(Cl)cc2Cl)s1	-	-	-	-	-	46
Cc1cccc(NC(=O)CN2C(=O)S/C(=C\c3cccn3-c3cccc(C(=O)O)c3)C2=O)c1	-	-	72	-	-	-

Source: PubChem BioAssay (several laboratories)
